Screens (PubChem)
ABHD4 inh: inhibitors of mouse ABHD4. purified mABHD4, FP-Rh probe fluorescence polarization. inhibition, % at 8.92 µM. 370,000 tested, 0.54% active;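 active = inhibition exceeding the mean over every tested compound plus 3 SD, cut at about 30% in these data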
Target sequence (Q8VD66 whole entry, looked up): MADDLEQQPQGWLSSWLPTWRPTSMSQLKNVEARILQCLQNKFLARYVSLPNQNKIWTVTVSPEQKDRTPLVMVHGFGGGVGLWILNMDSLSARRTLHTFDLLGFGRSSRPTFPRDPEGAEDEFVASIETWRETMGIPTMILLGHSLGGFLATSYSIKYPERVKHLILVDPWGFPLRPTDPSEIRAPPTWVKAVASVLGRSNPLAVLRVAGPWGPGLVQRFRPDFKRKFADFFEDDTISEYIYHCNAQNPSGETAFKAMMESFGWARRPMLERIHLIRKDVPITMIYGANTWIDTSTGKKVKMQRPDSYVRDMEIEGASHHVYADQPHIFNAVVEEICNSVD
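Test system: mouse ABHD4 enzyme, wild type. Reagent: FP-Rh fluorescent activity-based probe, added after compound pre-incubation. Timing: pre-incubation 45 min, probe exposure 60 min, at 25 °C. Technique: FP readout, ex 525 nm / em 598 nm. Benchmarks: high control S159A mutant with DMSO, low control median of compound wells.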
HTRA1 inh: HTRA1 (human) protease inhibition. recombinant HTRA1, FP-rhodamine activity-based probe, fluorescence polarization. Q92743. inhibition, % at 5.96 µM. AID 504803. 340,000 tested, 0.5% active; in the data active = inhibition above about 36%
TCR CD3 inh: blocks the human TCR-CD3 interaction; TAMRA-labeled TCR probe fluorescence, biochemical; inhibition, % at 9.4 µM; 360,000 tested, 0.37% active; AID 651800; in the data active = inhibition above about 19%;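 also: recombinant mutant TCR 2C K166C tagged with TAMRA read by polarization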
PAD4 FP inh: inhibitors of human PAD4 | AID 485272 | 330,000 tested, 0.41% active | recombinant PAD4, RCA probe fluorescence polarization | inhibition, % at 6.36 µM | Q9UM07;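 active = percent inhibition above a cutoff equal to the mean of all tested compounds plus 3 SD, cut at about 15% in these data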
PRMT1 inh: PRMT1 (human) inhibition, primary screen. 370,000 tested, 1.3% active. inhibition, % at 2.79 µM. recombinant PRMT1, activity-based probe fluorescence polarization;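 active = inhibition above about 21% made by adding two undisclosed values, limit read from the data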
Target sequence (Q99873 whole entry, looked up): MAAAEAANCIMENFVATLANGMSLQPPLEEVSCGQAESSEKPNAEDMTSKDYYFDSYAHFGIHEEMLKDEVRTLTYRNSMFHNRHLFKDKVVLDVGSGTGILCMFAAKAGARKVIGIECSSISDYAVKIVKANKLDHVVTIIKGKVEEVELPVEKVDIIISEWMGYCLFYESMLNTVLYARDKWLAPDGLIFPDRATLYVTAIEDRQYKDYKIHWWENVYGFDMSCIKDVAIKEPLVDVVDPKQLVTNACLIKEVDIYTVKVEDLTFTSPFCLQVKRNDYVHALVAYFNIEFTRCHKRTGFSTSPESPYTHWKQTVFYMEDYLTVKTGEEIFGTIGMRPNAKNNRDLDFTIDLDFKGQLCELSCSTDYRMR
SIAE primary: blocks human sialic acid acetylesterase | Q9HAT2 | SIAE FP-Rh probe binding, fluorescence polarization | inhibition, % at 9.66 µM | 370,000 tested, 0.69% active | AID 1053197;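 active = inhibition above a cutoff: mean of compounds within the control limits plus 3 SD of those, cut at about 17% in these data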
PRMT1 confirm: confirmation of human PRMT1 inhibitors; recombinant His-PRMT1, activity-based probe fluorescence polarization; 3,300 tested, 42% active; inhibition, % at 2.79 µM; shares compounds with PRMT1 inh;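 active = mean inhibition across replicates above the hit cutoff derived for the earlier primary screen, cut at about 22% in these data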
Of the large screens only hits and unclear results are named; the others gave an inactive call (follow-up assays come after a bar, where shown). Hits are enriched below; roughly 2.9% of the tested compounds scored in any of these assays.

CN1CCN(NC(=O)CN2C(=O)S/C(=C\c3c(Cl)cccc3Cl)C2=O)CC1	PRMT1 inh 26 | PRMT1 confirm inactive
COc1cc2[nH]c(Cl)c([N+](=O)[O-])c2cc1OC	PRMT1 inh 30 | PRMT1 confirm inactive
O=C(NCCc1ccccc1Cl)[C@@H]1CCCN1C(=O)[C@@H](NC(=O)N1CCOCC1)C1CCCCC1	none (no result: HTRA1 inh, PAD4 FP inh)
CCOC(=O)C1=C(C)Nc2ccc(C)cc2S1	PRMT1 inh 42 | PRMT1 confirm inactive
Clc1ccc2nc(-c3ccco3)c(Cc3ccsc3)n2c1	PRMT1 inh 47 (no result: HTRA1 inh, PAD4 FP inh) | PRMT1 confirm 23
CN(C)C(=O)NCCCC#Cc1ccccc1	none (no result: HTRA1 inh, TCR CD3 inh, PAD4 FP inh)
C=CCn1c(SCC(=O)NCC2CCCO2)nc2scc(-c3ccco3)c2c1=O (centres undefined)	PRMT1 inh 26 | PRMT1 confirm inactive
COc1ccc(C2c3sc(=O)[nH]c3SC3C(=O)N(c4ccccc4)C(=O)C32)cc1 (centres undefined)	PRMT1 inh 27 | PRMT1 confirm inactive
CC(=O)NC1C(=O)N=C(SCC(=O)Nc2ccc(C(F)(F)F)cc2Cl)NC1=O (centres undefined)	PRMT1 inh 38 | PRMT1 confirm inactive
N#Cc1c(-c2ccccc2)cc(-c2ccc3c(c2)OCO3)[nH]c1=O	none
Cc1ccc(Cn2cc(CN3[C@H](C)COc4cc(Br)ccc4S3(=O)=O)nn2)cc1	none (no result: HTRA1 inh, TCR CD3 inh, PAD4 FP inh)
CCOCCOC(=O)C1=C(C)Nc2ccc(C)cc2S1	none
CCCCNC(=O)C[C@H]1C[C@@]2(C(=O)OC)C(=C[C@H](C3CCCC3)O[C@@H]2C)N(CCc2ccc(OC)c(OC)c2)C1=O	none (no result: HTRA1 inh, TCR CD3 inh, PAD4 FP inh)
O=C(O)c1ccc(-n2c(O)c(C=C3N=c4ccccc4=N3)sc2=S)cc1	PRMT1 inh 30 | PRMT1 confirm inactive
Cc1ccc(NC(=O)C2CCN(c3nnc(-n4cccc4)s3)CC2)cc1C	none (no result: HTRA1 inh, TCR CD3 inh, PAD4 FP inh)
COc1ccc(C(=O)CSC#N)cc1OC	PRMT1 inh 41 | PRMT1 confirm 23
COC(=O)[C@]12C[C@H](CC(=O)NCCC(C)C)C(=O)N(Cc3ccc4c(c3)OCO4)C1=C[C@H](C(C)(C)C)O[C@@H]2C	none (no result: HTRA1 inh, PAD4 FP inh)
O=[N+]([O-])c1cc(-c2ccc(C(=S)N3CCOCC3)o2)ccc1Cl	PRMT1 inh 43.7 | PRMT1 confirm inactive
Cc1cc(Cl)ccc1OCc1n[nH]c(=S)n1C1CCCCC1	PRMT1 inh 26 | PRMT1 confirm inactive
CC(=O)C1=C(C)NC(SCC(=O)Nc2nccs2)=C(C#N)C1c1ccccc1Cl (centres undefined)	PRMT1 inh 26.3 | PRMT1 confirm inactive
O=C1C2Sc3[nH]c(=O)sc3C(c3ccccc3)C2C(=O)N1c1ccccc1 (centres undefined)	none
C=CCN1C(=O)/C(=C2/Sc3ccccc3N2CC)SC1=S	none
CN1CCN(C(=S)C(=O)Nc2ccc(Br)cc2)CC1	PRMT1 inh 72 | PRMT1 confirm 72
CCOC(=O)[C@@]12CN(C(=O)OC(C)(C)C)CC=C1N(Cc1ccc(OC)cc1)C(=O)[C@H]2CC(=O)NCC12CC3CC(CC(C3)C1)C2	none (no result: HTRA1 inh, TCR CD3 inh, PAD4 FP inh)
CC[C@@]1(O)C(=O)OCc2c1cc1n(c2=O)Cc2cc3c(CN(C)C)c(O)ccc3nc2-1	PRMT1 inh 107 | PRMT1 confirm 109
Cc1ccc(-c2nc3c(c(=O)[nH]c(=O)n3Cc3ccccc3)n2Cc2ccccc2)o1	none (no result: PAD4 FP inh)
N#C/C(=C\c1ccccc1[N+](=O)[O-])C(=O)NC1CCCCC1	PRMT1 inh 32 | PRMT1 confirm inactive
CCCCCCCCNS(=O)(=O)/C=C/c1ccccc1CNC(=O)OC(C)(C)C	none (no result: HTRA1 inh, TCR CD3 inh, PAD4 FP inh)
COC(=O)[C@]12C[C@H](CC(=O)NCC3CCCCC3)C(=O)N(Cc3ccc(Cl)cc3Cl)C1=C[C@H](COCc1ccccc1)O[C@@H]2C	none (no result: HTRA1 inh, TCR CD3 inh, PAD4 FP inh)
CCCCNC(=O)/C=C1\Sc2ccccc2NC1=O	none
CN(NC(=S)Nc1ccc(OC(F)F)cc1)C(=S)Nc1ccc(OC(F)F)cc1	PRMT1 inh 44 | PRMT1 confirm inactive
S=c1nc(-c2cc(Cl)ccc2Cl)[nH][nH]1	PRMT1 inh 56 | PRMT1 confirm 47
Cc1ccc(CN(C)C(=O)c2cc(COc3cccc(C(F)(F)F)c3)on2)o1	PRMT1 inh 37 | PRMT1 confirm 34
Cc1ccc(NC(=O)CCl)c(C)c1	none
Cc1ccc([N+](=O)[O-])cc1NC(=O)/C=C/C(=O)O	PRMT1 inh 49 | PRMT1 confirm inactive
Cc1ccc(NC(=O)Cc2cccc(OC(F)F)c2)c(S(=O)(=O)N2CCOCC2)c1	none (no result: HTRA1 inh, TCR CD3 inh, PAD4 FP inh)
CCCC1CCC2(CC1)CCC2OC(=O)Nc1ccc2c(c1)OCO2 (centres undefined)	none (no result: HTRA1 inh, TCR CD3 inh, PAD4 FP inh)
CC(COc1ccc(Cl)cc1)CN1CCC(C(O)(c2ccccc2)c2ccccc2)CC1 (centres undefined)	none (no result: HTRA1 inh, TCR CD3 inh, PAD4 FP inh)
COc1ccc(CN2C(=O)c3ccnn3CC2(C)c2nnnn2-c2c(C)cccc2C)cc1 (centres undefined)	none (no result: HTRA1 inh, TCR CD3 inh, PAD4 FP inh)
COCc1[nH]nc2c1C(c1ccc(C)cc1)N(Cc1ccccc1)C2=O (centres undefined)	none (no result: HTRA1 inh, PAD4 FP inh)
Cc1ccc(/C=C2\CC(C)CC3=C2NC(=S)NC3c2ccc(C)cc2)cc1 (centres undefined)	PRMT1 inh 38 | PRMT1 confirm 30
COCCCNC(=O)C[C@H]1C[C@@]2(C(=O)OC)C(=C[C@H](C3CCCC3)O[C@@H]2C)N(Cc2ccccc2)C1=O	none (no result: HTRA1 inh, PAD4 FP inh)
COCCNC(=S)c1ccc(Br)cc1	PRMT1 inh 36 | PRMT1 confirm inactive
O=C1NCCCC2c3c(cc(Br)c(O)c3Br)OC12N1CCOCC1 (centres undefined)	PRMT1 inh 27 | PRMT1 confirm inactive
Cc1ccc2nc3sc(C(=O)Nc4c(C)[nH]c(=O)[nH]c4=O)c(N)c3cc2c1	none
Cc1nn(-c2ccccc2)c2sc(C(=O)NCCc3ccccc3)cc12	none (no result: HTRA1 inh, TCR CD3 inh, PAD4 FP inh)
CC(=O)N1c2cc(S(=O)(=O)N3CCN(c4ccccc4F)CC3)c(Br)cc2CC1C (centres undefined)	none (no result: HTRA1 inh, TCR CD3 inh, PAD4 FP inh)
CCCC(=O)c1ccc2c(c1)OCCO2	none
Oc1ccc(CNc2ccccc2Cl)c2cccnc12	PRMT1 inh 56 (no result: HTRA1 inh, TCR CD3 inh, PAD4 FP inh) | PRMT1 confirm 65
O=C(CSc1nc2cc(S(=O)(=O)N3CCOCC3)ccc2o1)NC1CCCc2ccccc21 (centres undefined)	PRMT1 inh 30 | PRMT1 confirm 25
CN(C)c1ccc(/C=[N+](\[O-])C2SC(=S)N(C)C2(C)C)cc1 (centres undefined)	none
O=C(NNC(=S)Nc1ccccc1)Nc1ccccc1	none
